Compound activity: PubChem BioAssay, The Scripps Research Institute Molecular Screening Center
OXTR potentiate – human OXTR potentiators, primary screen, fluorescence, CHO-OTR cells, Fluo-8 calcium; Fluo-8 calcium fluorescence, potentiator mode; 0% = oxytocin EC15, 100% = EC100; Oxytocin receptor (Homo sapiens), P30559; hit rate 0.061% among 320,000; activation, % at 3 µM;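 active means activation above that plate's cutoff, the mean activation of tested compounds plus 3 SD, cut at about 6.6% in these data, passing the limit was not always enough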;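 further: 100% uses oxytocin at 75 nM as the full agonist control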
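Replication – single well per compound, singlicate · Assay system – CHO cell line stably expressing human OTR · Timing – 6 min pre-incubation, 100 s read · Measure – normalized max/min fluorescence ratio, % activation · Doses – 3.0 µM, one dose · Detection – Fluo-8 calcium dye fluorescence · Probe or stimulus – oxytocin near EC15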
V1aR counter – agonists of human V1a receptor, primary screen, counter-screen for OXTR agonist project, fluorescence, CHO-V1R cells; Fluo-8 calcium fluorescence, agonist mode; 0% DMSO, 100% 3 nM vasopressin; activation, % at 3 µM; hit rate 0.25% among 320,000;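 active means activation above the mean activation of all tested compounds plus 3 SD, per screening run, cut at about 20% in these data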;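 further: signal is peak over basal fluorescence ratio across a 100 second FLIPR read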
Target sequence (P37288 whole entry, looked up): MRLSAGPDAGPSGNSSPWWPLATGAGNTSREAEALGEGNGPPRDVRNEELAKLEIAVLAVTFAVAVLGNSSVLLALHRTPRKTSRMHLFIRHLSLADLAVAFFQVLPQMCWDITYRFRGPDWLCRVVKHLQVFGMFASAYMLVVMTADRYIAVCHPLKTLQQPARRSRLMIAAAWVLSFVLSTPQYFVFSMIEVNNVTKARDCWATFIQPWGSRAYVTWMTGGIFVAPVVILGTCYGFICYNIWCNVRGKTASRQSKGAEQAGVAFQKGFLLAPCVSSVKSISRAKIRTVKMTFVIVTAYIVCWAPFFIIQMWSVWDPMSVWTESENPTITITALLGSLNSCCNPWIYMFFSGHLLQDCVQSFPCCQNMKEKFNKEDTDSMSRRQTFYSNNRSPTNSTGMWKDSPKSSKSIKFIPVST
TAAR1 antagonist – human TAAR1 antagonists, primary screen, Fluo-8 calcium fluorescence, CHO RD-HGA16 cells | inhibition, % at 3 µM | antagonist | hit rate 1.5% among 360,000 | AID 624466, 2012 | Trace amine-associated receptor 1 (Homo sapiens), Q96RJ0;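 active means inhibition above a per-plate cutoff, the mean inhibition of test compounds on that plate plus 3 SD, cut at about 49% in these data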;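 further: 0% = DMSO plus EC80 beta-PEA response and 100% = DMSO alone without agonist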
Target sequence (Q96RJ0 whole entry, looked up): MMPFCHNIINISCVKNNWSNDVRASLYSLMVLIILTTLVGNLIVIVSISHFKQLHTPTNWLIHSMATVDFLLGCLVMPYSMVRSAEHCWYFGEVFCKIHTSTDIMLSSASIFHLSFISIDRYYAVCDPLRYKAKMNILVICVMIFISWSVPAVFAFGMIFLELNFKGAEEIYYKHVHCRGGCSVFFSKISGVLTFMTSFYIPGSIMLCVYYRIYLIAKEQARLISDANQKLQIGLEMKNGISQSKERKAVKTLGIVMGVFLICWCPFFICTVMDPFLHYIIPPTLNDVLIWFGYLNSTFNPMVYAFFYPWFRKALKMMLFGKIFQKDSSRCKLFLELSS
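Test system – hTAAR1-expressing CHO RD-HGA16 cells, Gα16-coupled · Also added – β-PEA at EC80 concentration, post-compound challenge · Compound – 3 µM, single point · Incubation – dye loading 75 min at 37 °C, then 30 min room temperature · Measured by – Fluo-8 intracellular calcium dye fluorescence, real-time kinetic reads · Benchmarks – vehicle and agonist controls · Replicates – singlicate, one well per test compound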
TAAR1 ag – human TAAR1 agonists, primary screen, Fluo-8 calcium fluorescence, CHO RD-HGA16 cells. activation, % at 3 µM. AID 624467, 2012. Trace amine-associated receptor 1 (Homo sapiens), Q96RJ0. vehicle wells 0%, saturating PEA agonist 100%. hit rate 0.99% among 360,000;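 active means activation above the mean activation of all test compounds in the run plus 3 SD, cut at about 38% in these data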
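Assay system: CHO-derived RD-HGA16 cells with stable Gα16 and human TAAR1; timing: 17-24 h seeding, 75 min 37 °C dye, 30 min RT; read-out: % activation from peak over basal fluorescence ratio, DMSO-to-PEA scaled; measured by: kinetic Fluo-8 calcium fluorescence; benchmarks: low control DMSO, high control PEA (EC100); doses: 3 µM single concentration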
OXTR agonist – human OXTR agonists, primary screen, fluorescence, CHO-OTR cells, Fluo-8 calcium; activation, % at 3 µM; Oxytocin receptor (Homo sapiens), P30559; AID 2435, 2010; hit rate 0.32% among 320,000; Fluo-8 calcium fluorescence; normalized: DMSO 0%, oxytocin 100%;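 active means activation above the mean of all tested compounds plus 3 SD, cutoff set per screening run, cut at about 20% in these data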;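 further: peak over basal fluorescence ratio from a 100 s FLIPR kinetic read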
Numbers without * were called inactive; . = no result given. Compounds with a hit are over-represented: about 2.3% of the library has one in this group of screens.

SMILES | OXTR potentiate | V1aR counter | TAAR1 antagonist | TAAR1 ag | OXTR agonist
COC(=O)c1ccccc1NC(=S)NC(=O)COc1ccccc1 | -2.3 | 2.1 | -0.6 | 20.6 | 0.8
C=CCCC1CN(CC=C)S(=O)(=O)c2c(F)cccc2O1 (stereo not drawn) | . | . | -10.4 | 1.5 | .
CC(C)(C)OC(=O)NCCCCCNC(=O)c1[nH]cnc1C(=O)N[C@@H](Cc1ccccc1)C(=O)OCc1ccccc1 | -7.9 | 1.4 | 54.3* | 12.6 | 2.2
Oc1ccc(C(c2nnnn2C2CCCC2)N2CCc3ccccc3C2)cc1 (stereo not drawn) | -12.9 | 0.0 | 84.2* | 82.3* | -1.4
O=P(CCCCCCCCCP(=O)(c1ccccc1)c1ccccc1)(c1ccccc1)c1ccccc1 | -21.5 | 23.7* | 90.1* | 33.4 | 20.0*
Cc1ccccc1C(=O)N[C@H](C(=O)N1CCC[C@H]1C(=O)NCCc1ccccc1Cl)C1CCCCC1 | . | . | 24.3 | 16.3 | .
O=C(Nc1ccccc1)Nc1ccc2snnc2c1 | -21.8 | 11.7 | 16.6 | 40.5* | 18.1
CC(=O)c1cccc(NC(=O)CSC(=O)c2ccccc2)c1 | -5.2 | 1.4 | -11.9 | 38.4* | 2.5
CCN(CC)c1ccc(S(=O)(=O)N2CCOCC2)cc1NC(=O)COC(=O)/C=C/c1ccc(C)o1 | -3.5 | -0.5 | 64.5* | 8.3 | -1.9
Cc1ccc(SCc2nc(-c3ccccc3)no2)cc1 | -4.9 | 0.2 | 24.5 | 28.6 | -1.1
CC(C)C[C@H]1COc2cc(NCCCN3CCOCC3)ccc2S(=O)(=O)N1 | . | . | -3.3 | 0.6 | .
COc1ccc(/C=C2\CCCc3c2nc2ccccc2c3C(=O)O)cc1OC | -9.3 | 14.2 | . | . | 1.6
CCN=C1SC(CC(=O)Nc2ccc3c(c2)OCO3)C(=O)N1CC (stereo not drawn) | -8.7 | 0.9 | 58.6* | 15.7 | 1.2
COCCCN1C(=O)c2ccc(C(=O)OCC(=O)NCCc3ccccc3)cc2C1=O | -3.3 | 0.8 | 3.3 | 0.4 | 1.3
CN(C)S(=O)(=O)Oc1cccc(C(=O)Nc2ccc(Cl)c(Cl)c2)c1 | -30.3 | 9.4 | 60.5* | 40.6* | 8.1
COC(=O)c1cnc(N)s1 | . | . | -17.4 | 3.3 | .
COc1ccc(CNC(=O)Nc2nc(C(N)Cc3ccc(C(F)(F)F)cc3)cs2)cc1 (stereo not drawn) | . | . | 48.9* | 43.9* | .
NS(=O)(=O)c1ccc(CCn2c(=S)[nH]c3ccccc3c2=O)cc1 | -2.8 | 3.0 | 61.1* | 38.5* | 0.9
COc1ccc(C(=O)CSc2nc3ccccc3n2CC(=O)c2ccccc2)cc1 | -10.3 | 1.8 | 59.0* | 18.7 | 3.1
COc1cc(/C=C(\C#N)c2nc3ccccc3[nH]2)cc(OC)c1O | -10.2 | 28.9* | 24.5 | 34.2 | 27.6*
COc1ccc(NC(=O)N(C)C[C@H]2OCCCC[C@H](C)Oc3ccc(NC(=O)Nc4cccc5ccccc45)cc3C(=O)N([C@@H](C)CO)C[C@H]2C)cc1 | . | . | -2.9 | 3.9 | .
Cc1cc(C)c(NC(=O)CN(C)CC(=O)Nc2cccc(S(=O)(=O)N(C)c3ccccc3)c2)c(C)c1 | -7.2 | 6.1 | 88.7* | 43.7* | 1.3
O=C(c1ccc(N2CCN(C(=O)c3ccc(F)cc3F)CC2)cc1)c1cccc(F)c1 | -4.8 | 9.6 | 62.7* | 3.9 | 2.2
O=C(Nc1cccc(-c2ccc(N3CCOCC3)nn2)c1)c1ccc([N+](=O)[O-])cc1 | -2.8 | 0.2 | 39.3 | 6.0 | -1.7
COc1ccc(CC(=O)NNC(=O)c2cc(Cl)ccc2OC)cc1 | . | . | -16.0 | 4.7 | .
SMILES | OXTR potentiate | V1aR counter | TAAR1 antagonist | TAAR1 ag | OXTR agonist
Cc1cccc(-c2cccc3[nH]c4c(c23)CCN2C(=O)[C@H]3[C@H](C)ON(C)[C@H]3C[C@@H]42)c1 | . | . | 38.8 | 17.0 | .
Fc1ccc(C2=CC(c3ccc(Br)o3)n3ncnc3N2)cc1 (stereo not drawn) | -12.0 | 34.2* | . | . | 50.6*
COc1cc(CNc2cccc3c2S(=O)(=O)N([C@H](C)c2ccccc2)C[C@@H](COCc2ccccc2)O3)cc(OC)c1OC | . | . | 4.9 | 1.9 | .
OC1CCC(Nc2ccn3nc(-c4cccc(OCc5ccccc5)c4)cc3n2)CC1 (stereo not drawn) | . | . | 52.8* | 15.3 | .
CC(C)CNC(=O)COC(=O)c1c2c(nc3ccccc13)/C(=C\c1cccs1)CC2 | . | . | 50.1* | 0.1 | .
CS(=O)(=O)N1CCN(C(=O)c2cc(-c3ccccc3)nc3ccccc23)CC1 | -5.8 | 2.2 | 11.9 | 10.8 | 3.2
O=C(/C=C(\Nc1cccc(Cl)c1F)c1ccccc1)c1ccccc1 | . | . | 19.2 | -1.7 | .
O=[N+]([O-])c1cc([N+](=O)[O-])c2cc(-c3cccnc3)[nH]c2c1 | -4.4 | 3.0 | 49.5* | 19.3 | 3.1
CCN(C)C1CN(Cc2cn(Cc3ccc(C)cc3)nn2)S(=O)(=O)C1 (stereo not drawn) | . | . | -1.5 | 1.5 | .
CCCCC[C@@H](/C=C/C1C(=O)C=C[C@H]1C/C=C\CCCC(=O)OC)OC(C)=O (stereo partly drawn) | . | . | 50.3* | 4.4 | .
COc1ccc(-c2csc(NC(=O)C3CCN(c4ncnc5sc(C)c(C)c45)CC3)n2)cc1OC | -7.8 | -0.8 | 50.2* | 1.8 | -0.1
COC(=O)C1=C(C)N(Cc2ccccc2C(F)(F)F)C(=NCc2ccc(OC)cc2)NC1c1cccc(F)c1 (stereo not drawn) | . | . | 4.8 | 14.2 | .
Cc1onc(-c2ccccc2)c1C(=O)Nc1nc(-c2ccc(F)c(F)c2)cs1 | 7.2 | 1.6 | -1.8 | 38.8* | 0.1
CC(C)(C)c1ccc(C(=O)OC/C(O)=C(\C#N)c2nc3ccccc3s2)cc1 | -4.4 | 0.4 | 3.3 | 6.1 | 1.0
CCn1c(SCc2ccc(C(=O)Nc3cc(C)cc(C)c3)cc2)nnc1-c1ccncc1 | -18.4 | 1.2 | 59.0* | 21.7 | 4.4
O=C(N/N=C/c1ccncc1)c1cccc(NC(=O)c2ccccc2Cl)c1 | -14.0 | 0.7 | 50.0* | 16.3 | 1.1
Cc1cc2nc(-c3ccco3)c(Cc3cccc(Cl)c3)n2c(C)c1Br | . | . | -2.8 | -0.1 | .
CCOc1ccc(N(C)C(=O)CCc2nnc3ccc(N4CCC5(CC4)OCCO5)nn23)cc1 | -4.8 | -0.1 | -10.4 | 5.9 | -0.6
COCCN1Cc2cc(C(=O)OC)c3c(c2C1=O)c1ccccc1n3S(=O)(=O)c1ccc(C)cc1 | . | . | -28.3 | -1.4 | .
Cc1nc2c(OCc3ccc(F)cc3)cccn2c1N(C)C(=O)CCC1CCCC1 | . | . | 25.8 | 4.3 | .
CC(=O)Nc1ccc(OCCCN2CCC(C(O)(c3ccccc3)c3ccccc3)CC2)cc1 | . | . | -0.3 | 2.6 | .
